Bioassay records deposited in PubChem by several laboratories.
Most compounds without a hit are left out; they make up all but 1.8% or so of the library.
Apaf1 inhib – inhibitors of human Apaf-1 apoptosome | O14727 | reconstituted apoptosome caspase-3 activity, DEVD-Rh110 fluorescence | inhibition, % at 20 µM | 330,000 compounds, 0.71% hits | AID 489030; active = inhibition of at least 40% at 20 µM;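 note: plate controls were DMSO wells for no effect and DEVD-CHO caspase inhibitor wells for full effect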
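Material: reconstituted apoptosome with Apaf-1, cytochrome c, caspase-9, procaspase-3, dATP. Technique: Rh110 fluorescence intensity. Buffer or medium: pH 7.5 Hepes buffer with CHAPS, BSA, DTT. Times: 30 min plus 50 min, RT.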
GSTO1 inh – GSTO1 inhibition, counter-screen for RBBP9 inhibitors. P78417. recombinant GSTO1, activity-based probe fluorescence polarization. inhibition, % at 5.96 µM. 300,000 compounds, 1.1% hits. AID 1974;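 active = inhibition above the campaign mean inhibition plus 3 SD, cut at about 35% in these data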;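 note: 0% = GSTO1-1 with DMSO and 100% = wells lacking GSTO1-1 enzyme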
ZTA DNA inh – counter-screen for EBNA-1 inhibitors: inhibitors of Epstein-Barr virus ZTA | P03206 | ZTA-DNA binding, fluorescence polarization | inhibition, % at 11 µM | 320,000 compounds, 0.15% hits; in the data active = inhibition above about 33%
proCasp3 act – procaspase-3 (human) activation; 330,000 compounds, 0.11% hits; P42574; activation, % at 8.5 µM; recombinant procaspase-3 D3A, Ac-DEVD-pNA absorbance 405 nm;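 active = activation above the mean of all tested compounds plus 3 SD, cut at about 21% in these data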;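 note: 0% = DMSO alone and 100% = DMSO wells spiked with extra 5 µM PC-3 D3A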
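material = Procaspase-3 D3A mutant | probe or stimulus = Ac-DEVD-pNA | compound = single dose, 8.5 µM nominal compound, 0.8% DMSO | timing = 1 h preincubation, 2 h reaction | measured by = 405 nm absorbance of p-nitroaniline, reads at 0 and 120 min | benchmarks = DMSO-only low control, 5 µM PC-3 D3A high control | repeats = singlicate, each compound tested once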
proCasp7 act – counter-screen: procaspase-7 (human) activation. recombinant procaspase-7, Ac-DEVD-pNA absorbance 405 nm; D23A/D198A/D206A triple mutant, cannot self-cleave; scale: DMSO 0, 5 µM enzyme 100. activation, % at 8.5 µM. 330,000 compounds, 0.093% hits. AID 463210;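 active = percent activation above the screen-wide mean plus 3 SD, cut at about 25% in these data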
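System: Uncleavable procaspase-7 mutant enzyme; Amount: 2 µM procaspase-7 mutant as dispensed; Schedule: 1 h compound preincubation, 2 h substrate cleavage, 25 °C; Measured by: 405 nm absorbance of p-nitroaniline; Evaluation: percent activation from buffer-corrected 0–120 min absorbance change; Control set: low DMSO alone, high DMSO plus 5 µM PC-7.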
EBNA-1 inh – blocks EBNA-1 binding to DNA; EBNA-1 DNA binding, fluorescence polarization; inhibition, % at 14.8 µM; 300,000 compounds, 0.34% hits; AID 1950; in the data active = inhibition above about 28%
Apaf-1 inh conf2 – Apaf-1 inhibition, single-dose confirmed | inhibition, % at 20 µM | 1,800 compounds, 25% hits | reconstituted apoptosome, caspase-3 DEVD-Rh110 fluorescence | AID 504614 | shares compounds with Apaf1 inhib;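 active = mean inhibition of at least 40% at 20 µM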;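 note: plate controls were DMSO wells for no effect and DEVD-CHO caspase inhibitor control wells for full effect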
Rh110 quench – counter-screen for Apaf-1 inhibitors: fluorescence interference | shares compounds with Apaf1 inhib | Rh110 fluorescence interference, quenched caspase reaction | activation (fluorescence interference), % at 20 µM | 1,800 tested, under 10 active;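 active = signal rise of 40% or more at 20 µM, treated as a fluorescence artifact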
Fluor interf inh – counter-screen for Apaf-1 inhibitors: fluorescence interference, dose response | shares compounds with Apaf1 inhib | fluorescence interference counterscreen, Apaf-1 assay format | IC50, µM | 460 tested, under 10 active | AID 588538; call rule not given here
* hit, by the source's call; x = no result given.

SMILES	Apaf1 inhib	GSTO1 inh	ZTA DNA inh	proCasp3 act	proCasp7 act	EBNA-1 inh	Apaf-1 inh conf2	Rh110 quench	others
CCc1ccc(OCC(=O)NNC(=O)c2cc(S(=O)(=O)N(C)C)ccc2N2CCCC2)cc1	6	0	7	-3	13	-7	x	x
CC(C)[C@H](CN1CCC[C@H]1CN1C(N)=NC[C@H]1C(C)C)N1C[C@@H](Cc2ccccc2)N(CCCC2CCCC2)C1=N	63*	x	x	3	3	x	6	0
O=C(CN1C(=O)NC2(CCc3ccccc32)C1=O)NCc1ccc(Cl)cc1 (configuration not stated)	7	x	x	4	-9	x	x	x
O=C(CCC(=O)c1ccc(Cl)s1)Nc1ncccc1O	-8	x	8	-1	1	x	x	x
Cc1c(Br)c([N+](=O)[O-])nn1CCCC(=O)Nc1c(C)n(C)n(-c2ccccc2)c1=O	-19	4	3	3	10	-1	x	x
C#CCOCCOCCOCCNc1nc(N2CCN(C(=O)[C@H]([C@@H](C)CC)n3cc([C@@H](N)Cc4ccc(O)cc4)nn3)CC2)nc(N2CCN(C(=O)[C@H](Cc3cc4ccccc4[nH]3)n3cc([C@@H](N)CC(C)C)nn3)CC2)n1	63*	-7	-2	-2	-11	-4	30	-3
C#CCOCCOCCOCCNc1nc(N2CCN(C(=O)CCCCCCCCCCNC(=O)Cn3cc(C[C@@H](C)O)nn3)CC2)nc(N2CCN(C(=O)CCCCCCCCCCNC(=O)[C@@H]([C@H](C)CC)n3cc(CCCCCN)nn3)CC2)n1	54*	4	-7	5	9	-1	50*	13	Fluor interf inh=>100
COC(=O)C1=C(C)N(Cc2ccccc2)C(=NCc2cccc(Cl)c2)N[C@H]1c1ccccc1	56*	x	x	-6	3	x	16	12
COc1cc2cc(C#N)c(SCC(=O)Nc3cc(C)on3)nc2cc1OC	-13	5	0	-2	-3	12	x	x
COc1ccccc1NC(=O)COC(=O)c1ccc([N+](=O)[O-])s1	23	34	-4	-7	-3	3	x	x
CCOC(=O)C1=C(c2ccccc2)NC(N)=NC1c1ccc(OCc2ccc(Cl)cc2)c(OC)c1 (configuration not stated)	58*	-4	7	9	9	-11	64*	6	Fluor interf inh=>100
CCC(=O)N(CCc1ccccc1C)Cc1cc2cc3c(cc2[nH]c1=O)OCO3	41*	17	16	0	5	11	8	3
O=c1[nH]c(=O)n(C2CCCCCC2)c(O)c1C=NCc1ccc(F)cc1	40*	2	9	0	-1	4	23	7
COc1ccc(-n2c(N)c(C(=O)NCc3ccco3)c3nc4ccccc4nc32)c(OC)c1	65*	37*	4	-15	-25	-5	16	0
O=C1CCCC/C=C\C[C@H](CC(=O)N(CCO)Cc2ccccc2)C(=O)NCCO1	2	x	x	7	2	x	x	x
C=CCn1c(=O)c2ccccc2n2c(SCC(=O)N(C)C)nnc12	-1	x	x	x	x	x	x	x
COc1ccc(CCNC(=O)c2cc(COc3c(C)cccc3C)on2)c(OC)c1	19	6	-22	-2	11	4	x	x
Cc1nn(-c2ccccc2)c(Cl)c1C(=O)NNC(=O)c1ccccc1O	1	x	-11	9	2	x	x	x
Cc1ccc(N2C(=O)CSCC2=O)cc1	2	3	8	5	10	5	x	x
CC(NCc1cccc(OCc2ccccc2)c1)C(O)c1ccccc1 (configuration not stated)	3	5	-7	-2	4	4	x	x
Cc1ccc(NC2=CC(=O)CC(c3ccccc3)C2)cc1 (configuration not stated)	-9	-6	-1	8	3	7	x	x
O=C1c2ccccc2-c2nc3ccccc3cc21	1	0	-1	-6	8	-3	x	x
CC1O[C@@H](OC2C(O)C(O)C(CO)O[C@H]2OC2C[C@]3(C)C(CC(O)C4[C@@H]([C@]5(C)CC[C@@H](C(C)(C)O)O5)CC[C@]43C)[C@@]3(C)CCC(O)C(C)(C)C23)C(O)C(O)C1O (some centres not stated)	9	x	x	3	3	x	x	x
COc1cccc(-c2sc3ccccc3c2-c2ccc(OCCN3CCCCC3)cc2)c1	64*	x	x	0	5	x	8	14
CCOC(=O)Nc1ccc(NCc2ccc(F)cc2)nc1N	96*	12	9	13	20	-1	53*	4	Fluor interf inh=>100
SMILES	Apaf1 inhib	GSTO1 inh	ZTA DNA inh	proCasp3 act	proCasp7 act	EBNA-1 inh	Apaf-1 inh conf2	Rh110 quench	others
O=C(NNc1cc(N2CCOCC2)nc(N2CCOCC2)n1)c1ccc([N+](=O)[O-])cc1	97*	x	x	x	x	x	60*	18	Fluor interf inh=>100
COc1ccc(-n2c(C)cc(/C=N/Nc3nnc(C)n3N)c2C)cc1	53*	46*	-15	-13	-7	2	1	0
FC(F)(F)c1cc(CCN2CCNC[C@@H]2CC2CCCCC2)cc(C(F)(F)F)c1	79*	x	x	-6	-6	x	41*	22	Fluor interf inh=>100
Cc1ccc(C(=O)NNS(=O)(=O)c2ccc(F)cc2)cc1	3	1	6	6	1	-19	x	x
O=C(COC(=O)C1=COCCO1)Nc1ccc([N+](=O)[O-])cc1C(F)(F)F	2	x	1	2	-7	x	x	x
CCOC(=O)N1CCN(C(=O)c2cccc(S(=O)(=O)Nc3ccc(OC)cc3)c2)CC1	51*	15	-9	-5	-8	4	34	-2
CCOC(=O)N1CCN(S(=O)(=O)c2ccc(C(=O)N(CCCN(C)C)c3nc4ccc(CC)cc4s3)cc2)CC1	55*	8	-5	8	8	8	7	3
COc1ccc(NC(=O)CCN2CCC(C)CC2)cc1	-3	0	-11	5	-4	-20	x	x
COc1cc(C(=O)N2CCN(c3cccc(C)c3C)CC2)ccc1OCC(=O)N1CCOCC1	51*	x	-7	-3	1	x	39	6
COC(=O)c1ccc(CNC(=O)COC(=O)C2CC3C=CC2C3)cc1 (configuration not stated)	-1	2	3	-5	6	7	x	x
C=CCn1c(SCC(=O)Nc2sccc2C(N)=O)nc2sc(CC)cc2c1=O	42*	8	-10	3	5	-5	36	7
CN1CCN(C(=O)Cn2ncc3c([nH]c4ccccc43)c2=O)CC1	-2	2	-10	-6	2	-11	x	x
